According to ChEMBL document CHEMBL4004810, “Pharmacokinetics of the Individual Major Components of Polymyxin B and Colistin in Rats” (J Nat Prod, 2017):
Positions of bridges follow the written chain, without caps; N, C: chain ends. Non-standard residues stand in square brackets, D forms with d. Residues, ends and D or L forms follow the SMILES beside them. *: point of attachment. Heptanoyl(6-Me) = CC(C)CCCCC(=O)*; X1 = CC[C@@H](C)CCCCC(=O)*; X2 = CC[C@H](C)CCCCC(=O)*; Octanoyl = CCCCCCCC(=O)*; Dab = NCC[C@H](N)C(=O)O

What was measured:
[1] = Clearance in Sprague-Dawley rat at 4 mg/kg, iv administered as single bolus cassette dose by UPLC-MS/MS analysis; format: ADME, organism-based; settings: in vivo
[2] = Protein binding in rat plasma up to 10 ug/ml after 2 hrs by LC-MS/MS based ultrafiltration method; settings: read-out: PPB (converted)
[3] = Plasma concentration in Sprague-Dawley rat at 0.8 mg/kg, iv administered as single bolus dose after 360 mins by LC-MS/MS analysis; format: ADME, organism-based
How it was run: (§1)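 Jugular vein (dosing) and carotid artery (sampling) cannulated rats, recovered one day; 4 groups, n = 4, each given a 0.8 mg/kg iv bolus of one component. Blood sampled predose and at 10–360 min; urine collected in chilled metabolic cages over 0–6 h and 6–24 h. Plasma and urine quantified by LC-MS/MS (calibration 0.1–8.0 mg/L); parameters by noncompartmental analysis.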

[4] = Total clearance in Sprague-Dawley rat at 0.8 mg/kg, iv administered as single bolus dose by LC-MS/MS analysis; format: ADME, organism-based; settings: in vivo; how it was run: as §1
[5] = Volume of distribution in Sprague-Dawley rat at 0.8 mg/kg, iv administered as single bolus dose by LC-MS/MS analysis; format: ADME, organism-based; settings: in vivo; how it was run: as §1
[6] = Elimination half life in Sprague-Dawley rat at 0.8 mg/kg, iv administered as single bolus dose by LC-MS/MS analysis; format: ADME, organism-based; settings: in vivo, read-out: beta t1/2; how it was run: as §1
[7] = AUC (0 to infinity) in Sprague-Dawley rat at 0.8 mg/kg, iv administered as single bolus dose by LC-MS/MS analysis; format: ADME, organism-based; design: dose 0.8 mg/kg, route intravenous, time infinity; settings: in vivo; how it was run: as §1
[8] = Drug recovery in Sprague-Dawley rat urine at 0.8 mg/kg, iv administered as single bolus dose by LC-MS/MS analysis; format: ADME, organism-based; settings: read-out: Drug recovery; how it was run: as §1
[9] = Protein binding in Sprague-Dawley rat plasma at 5 mg/L after 30 mins by ultracentrifugation based LC-MS/MS method; format: ADME, cell-free; settings: read-out: PPB (converted)
How it was run: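 Drug-free rat plasma spiked with 5 mg/L component in triplicate, incubated 30 min at 37 °C, then ultracentrifuged 215000g for 4 h at 37 °C. Two replicates sampled protein-free supernatant, one sampled total resuspension; both measured by LC-MS/MS. % bound = (total − supernatant)/total × 100.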

[10] = Total clearance in Sprague-Dawley rat at 1 mg/kg, iv administered as bolus dose by HPLC analysis; format: ADME, organism-based; settings: in vivo

clearance [1] [mL/min/kg] | fraction unbound at 2 h [2] | concentration at 6 h [3] [ng/mL] | clearance [4] [mL/min/kg] | Vd [5] [L/kg] | half-life [6] [h] | AUC(0-inf) [7] [ng·h/mL] | dose excreted [8] [%] | fraction unbound at 0.5 h, 5 mg/L [9] | clearance [10] [mL/min/kg] | SMILES
1.69 | 0.08 | – | – | – | – | – | – | – | – | CCCCCCCC(=O)N[C@@H](CCN)C(=O)N[C@H](C(=O)N[C@@H](CCN)C(=O)N[C@H]1CCNC(=O)[C@H]([C@@H](C)O)NC(=O)[C@H](CCN)NC(=O)[C@H](CCN)NC(=O)[C@H](CC(C)C)NC(=O)[C@@H](Cc2ccccc2)NC(=O)[C@H](CCN)NC1=O)[C@@H](C)O (Octanoyl-[Dab]T[Dab][Dab][Dab][dF]L[Dab][Dab]T; lactam 4-C)
1.65 | 0.08 | 200 | 2.39 | 0.21 | 1.32 | 6080 | 0.13 | 0.177 | – | CC[C@@H](C)CCCCC(=O)N[C@@H](CCN)C(=O)N[C@H](C(=O)N[C@@H](CCN)C(=O)N[C@H]1CCNC(=O)[C@H]([C@@H](C)O)NC(=O)[C@H](CCN)NC(=O)[C@H](CCN)NC(=O)[C@H](CC(C)C)NC(=O)[C@@H](Cc2ccccc2)NC(=O)[C@H](CCN)NC1=O)[C@@H](C)O (X1-[Dab]T[Dab][Dab][Dab][dF]L[Dab][Dab]T; lactam 4-C)
– | – | – | 2.75 | 0.27 | 1.37 | 5020 | 0.14 | 0.434 | 5.1 | CC[C@H](C)CCCCC(=O)N[C@@H](CCN)C(=O)N[C@H](C(=O)N[C@@H](CCN)C(=O)N[C@H]1CCNC(=O)[C@H]([C@@H](C)O)NC(=O)[C@H](CCN)NC(=O)[C@H](CCN)NC(=O)[C@H](CC(C)C)NC(=O)[C@@H](CC(C)C)NC(=O)[C@H](CCN)NC1=O)[C@@H](C)O (X2-[Dab]T[Dab][Dab][Dab][dL]L[Dab][Dab]T; lactam 4-C)
– | – | – | 3.05 | 0.37 | 1.52 | 4600 | 0.24 | 0.583 | 5.3 | CC(C)CCCCC(=O)N[C@@H](CCN)C(=O)N[C@H](C(=O)N[C@@H](CCN)C(=O)N[C@H]1CCNC(=O)[C@H]([C@@H](C)O)NC(=O)[C@H](CCN)NC(=O)[C@H](CCN)NC(=O)[C@H](CC(C)C)NC(=O)[C@@H](CC(C)C)NC(=O)[C@H](CCN)NC1=O)[C@@H](C)O [COLISTIN B] ({Heptanoyl(6-Me)}-[Dab]T[Dab][Dab][Dab][dL]L[Dab][Dab]T; lactam 4-C)
1.69 | 0.08 | 200 | 1.96 | 0.23 | 1.58 | 6930 | 0.09 | 0.316 | – | CC(C)CCCCC(=O)N[C@@H](CCN)C(=O)N[C@H](C(=O)N[C@@H](CCN)C(=O)N[C@H]1CCNC(=O)[C@H]([C@@H](C)O)NC(=O)[C@H](CCN)NC(=O)[C@H](CCN)NC(=O)[C@H](CC(C)C)NC(=O)[C@@H](Cc2ccccc2)NC(=O)[C@H](CCN)NC1=O)[C@@H](C)O [POLYMYXIN B2] ({Heptanoyl(6-Me)}-[Dab]T[Dab][Dab][Dab][dF]L[Dab][Dab]T; lactam 4-C)
